Where “and” joins values, the source holds several entries; their conditions need not be identical. Equal values may be shown once.
Tested on: U2OS
Assay: Multiplex assay against U2OS
Format: toxicity, cell-based
Details: human, number of replicates 2
Procedure, shortened: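 Tubulin, mitochondrial-mass and membrane-permeability phenotypes are per cents of healthy-nucleus cells. Cells were gated by CellPathfinder machine learning into Hoechst high-intensity objects or normal cells, normal cells into healthy, pyknosed or fragmented nuclei, and pyknosed cells into mitotic or apoptotic. Before that, live cells stained at seeding with Hoechst33342, BioTracker Green Microtubule Cytoskeleton Dye, MitoTracker Red and Annexin V Alexa Fluor 680 were imaged on a CQ1 microscope at 37°C and 5% CO2 after compound addition.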

[1] = 12 h, 1 µM, compound concentration 1 uM
[2] = 12 h, 10 µM, compound concentration 10 uM
[3] = 24 h, 1 µM, compound concentration 1 uM
[4] = 24 h, 10 µM, compound concentration 10 uM
[5] = 48 h, 1 µM, compound concentration 1 uM
[6] = 48 h, 10 µM, compound concentration 10 uM

SMILES: COc1ccc(-c2cc3c(C)nc(N)nc3n([C@H]3CC[C@H](OCCO)CC3)c2=O)cn1 [PF-04691502]
- Population Apoptotic (%) [1]: 50% and 76%
- Population Healthy Nuclei (%) [1]: 57% and 78%
- Population Hoechst High Intensity Objects (%) [1]: 0%
- Population Membrane Permeable-Phenotype (%) [1]: 10% and 2%
- Population Mitochondria Different-Phenotype (%) [1]: 0% and 1%
- Population Mitotic Cells (%) [1]: 50% and 23%
- Population Normal (%) [1]: 100%
- Population Pyknosed Nuclei (%) [1]: 6% and 12%
- Population Tubulin-Different-Phenotype (%) [1]: 84% and 83%
- Population Apoptotic (%) [2]: 88% and 83%
- Population Fragmented Nuclei (%) [2]: 25% and 13%
- Population Healthy Nuclei (%) [2]: 46% and 54%
- Population Hoechst High Intensity Objects (%) [2]: 3% and 2%
- Population Membrane Permeable-Phenotype (%) [2]: 0% and 7%
- Population Mitochondria Different-Phenotype (%) [2]: 0% and 3%
- Population Mitotic Cells (%) [2]: 11% and 16%
- Population Normal (%) [2]: 96% and 97%
- Population Pyknosed Nuclei (%) [2]: 28% and 32%
- Population Tubulin-Different-Phenotype (%) [2]: 80% and 50%
- Population Apoptotic (%) [3]: 60% and 76%
- Population Fragmented Nuclei (%) [3]: 19% and 10%
- Population Healthy Nuclei (%) [3]: 66% and 75%
- Population Hoechst High Intensity Objects (%) [3]: 0%
- Population Membrane Permeable-Phenotype (%) [3]: 0% and 2%
- Population Mitochondria Different-Phenotype (%) [3]: 0% and 1%
- Population Mitotic Cells (%) [3]: 40% and 23%
- Population Normal (%) [3]: 100% and 99%
- Population Pyknosed Nuclei (%) [3]: 13% and 14%
- Population Tubulin-Different-Phenotype (%) [3]: 91% and 84%
- Population Apoptotic (%) [4]: 84% and 69%
- Population Fragmented Nuclei (%) [4]: 12% and 17%
- Population Healthy Nuclei (%) [4]: 46% and 50%
- Population Hoechst High Intensity Objects (%) [4]: 2%
- Population Membrane Permeable-Phenotype (%) [4]: 20% and 40%
- Population Mitochondria Different-Phenotype (%) [4]: 7% and 15%
- Population Mitotic Cells (%) [4]: 15% and 30%
- Population Normal (%) [4]: 97%
- Population Pyknosed Nuclei (%) [4]: 41% and 32%
- Population Tubulin-Different-Phenotype (%) [4]: 59% and 65%
- Population Apoptotic (%) [5]: 80% and 82%
- Population Fragmented Nuclei (%) [5]: 10% and 8%
- Population Healthy Nuclei (%) [5]: 80% and 69%
- Population Hoechst High Intensity Objects (%) [5]: 0%
- Population Membrane Permeable-Phenotype (%) [5]: 7% and 5%
- Population Mitochondria Different-Phenotype (%) [5]: 5% and 4%
- Population Mitotic Cells (%) [5]: 20% and 17%
- Population Normal (%) [5]: 100% and 99%
- Population Pyknosed Nuclei (%) [5]: 10% and 21%
- Population Tubulin-Different-Phenotype (%) [5]: 82% and 85%
- Population Apoptotic (%) [6]: 66% and 85%
- Population Fragmented Nuclei (%) [6]: 19% and 10%
- Population Healthy Nuclei (%) [6]: 22% and 26%
- Population Hoechst High Intensity Objects (%) [6]: 0% and 4%
- Population Membrane Permeable-Phenotype (%) [6]: 62% and 35%
- Population Mitochondria Different-Phenotype (%) [6]: 37% and 18%
- Population Mitotic Cells (%) [6]: 33% and 14%
- Population Normal (%) [6]: 100% and 95%
- Population Pyknosed Nuclei (%) [6]: 58% and 63%
- Population Tubulin-Different-Phenotype (%) [6]: 87% and 70%

SMILES: COc1cc(C(=O)NC2CCN(C)CC2)ccc1Nc1ncc(C(F)(F)F)c(NCc2ccc(C)cc2N(C)S(C)(=O)=O)n1.O=CO.O=CO
- Population Apoptotic (%) [1]: 50% and 69%
- Population Fragmented Nuclei (%) [1]: 6% and 5%
- Population Healthy Nuclei (%) [1]: 81% and 80%
- Population Hoechst High Intensity Objects (%) [1]: 0%
- Population Membrane Permeable-Phenotype (%) [1]: 7% and 20%
- Population Mitotic Cells (%) [1]: 50% and 30%
- Population Normal (%) [1]: 100%
- Population Pyknosed Nuclei (%) [1]: 12% and 14%
- Population Tubulin-Different-Phenotype (%) [1]: 38% and 40%
- Population Apoptotic (%) [2]: 66% and 81%
- Population Healthy Nuclei (%) [2]: 25%
- Population Hoechst High Intensity Objects (%) [2]: 1% and 3%
- Population Membrane Permeable-Phenotype (%) [2]: 38% and 48%
- Population Mitochondria Different-Phenotype (%) [2]: 84% and 69%
- Population Mitotic Cells (%) [2]: 33% and 18%
- Population Normal (%) [2]: 98% and 96%
- Population Pyknosed Nuclei (%) [2]: 47% and 66%
- Population Tubulin-Different-Phenotype (%) [2]: 100% and 96%
- Population Apoptotic (%) [3]: 42% and 74%
- Population Fragmented Nuclei (%) [3]: 4% and 5%
- Population Healthy Nuclei (%) [3]: 74% and 79%
- Population Hoechst High Intensity Objects (%) [3]: 0%
- Population Membrane Permeable-Phenotype (%) [3]: 4% and 8%
- Population Mitochondria Different-Phenotype (%) [3]: 30% and 36%
- Population Mitotic Cells (%) [3]: 57% and 25%
- Population Normal (%) [3]: 100%
- Population Pyknosed Nuclei (%) [3]: 21% and 15%
- Population Tubulin-Different-Phenotype (%) [3]: 26% and 35%
- Population Apoptotic (%) [4]: 96% and 93%
- Population Healthy Nuclei (%) [4]: 6% and 7%
- Population Hoechst High Intensity Objects (%) [4]: 3% and 5%
- Population Membrane Permeable-Phenotype (%) [4]: 75% and 80%
- Population Mitochondria Different-Phenotype (%) [4]: 100% and 86%
- Population Mitotic Cells (%) [4]: 4% and 6%
- Population Normal (%) [4]: 96% and 94%
- Population Pyknosed Nuclei (%) [4]: 43% and 78%
- Population Tubulin-Different-Phenotype (%) [4]: 100% and 93%
- Population Apoptotic (%) [5]: 64% and 83%
- Population Fragmented Nuclei (%) [5]: 12% and 4%
- Population Healthy Nuclei (%) [5]: 50% and 68%
- Population Hoechst High Intensity Objects (%) [5]: 1% and 0%
- Population Membrane Permeable-Phenotype (%) [5]: 6% and 7%
- Population Mitochondria Different-Phenotype (%) [5]: 20% and 28%
- Population Mitotic Cells (%) [5]: 35% and 16%
- Population Normal (%) [5]: 98% and 99%
- Population Pyknosed Nuclei (%) [5]: 37% and 26%
- Population Tubulin-Different-Phenotype (%) [5]: 24% and 46%
- Population Apoptotic (%) [6]: 92%
- Population Healthy Nuclei (%) [6]: 5% and 9%
- Population Hoechst High Intensity Objects (%) [6]: 0% and 3%
- Population Membrane Permeable-Phenotype (%) [6]: 100% and 73%
- Population Mitochondria Different-Phenotype (%) [6]: 66% and 73%
- Population Mitotic Cells (%) [6]: 7%
- Population Normal (%) [6]: 100% and 96%
- Population Pyknosed Nuclei (%) [6]: 49% and 76%
- Population Tubulin-Different-Phenotype (%) [6]: 100%

SMILES: O=C(NCc1ccc(F)cc1)N1CCN2C(=O)OC(c3ccccc3)(c3ccccc3)C2C1 (configuration not stated)
- Population Apoptotic (%) [1]: 80% and 46%
- Population Fragmented Nuclei (%) [1]: 11% and 2%
- Population Healthy Nuclei (%) [1]: 69% and 86%
- Population Hoechst High Intensity Objects (%) [1]: 3% and 0%
- Population Membrane Permeable-Phenotype (%) [1]: 0% and 3%
- Population Mitochondria Different-Phenotype (%) [1]: 0% and 1%
- Population Mitotic Cells (%) [1]: 20% and 53%
- Population Normal (%) [1]: 96% and 100%
- Population Pyknosed Nuclei (%) [1]: 19% and 10%
- Population Tubulin-Different-Phenotype (%) [1]: 61% and 62%
- Population Apoptotic (%) [2]: 62% and 43%
- Population Fragmented Nuclei (%) [2]: 7% and 4%
- Population Healthy Nuclei (%) [2]: 71% and 86%
- Population Hoechst High Intensity Objects (%) [2]: 0%
- Population Membrane Permeable-Phenotype (%) [2]: 22% and 24%
- Population Mitochondria Different-Phenotype (%) [2]: 22% and 17%
- Population Mitotic Cells (%) [2]: 37% and 56%
- Population Normal (%) [2]: 100% and 99%
- Population Pyknosed Nuclei (%) [2]: 21% and 9%
- Population Tubulin-Different-Phenotype (%) [2]: 88% and 60%
- Population Apoptotic (%) [3]: 47% and 81%
- Population Fragmented Nuclei (%) [3]: 2% and 8%
- Population Healthy Nuclei (%) [3]: 88% and 58%
- Population Hoechst High Intensity Objects (%) [3]: 0% and 2%
- Population Membrane Permeable-Phenotype (%) [3]: 2% and 5%
- Population Mitochondria Different-Phenotype (%) [3]: 0%
- Population Mitotic Cells (%) [3]: 52% and 18%
- Population Normal (%) [3]: 100% and 97%
- Population Tubulin-Different-Phenotype (%) [3]: 72% and 45%
- Population Apoptotic (%) [4]: 75% and 72%
- Population Fragmented Nuclei (%) [4]: 2% and 6%
- Population Healthy Nuclei (%) [4]: 64% and 78%
- Population Hoechst High Intensity Objects (%) [4]: 0%
- Population Membrane Permeable-Phenotype (%) [4]: 37% and 16%
- Population Mitochondria Different-Phenotype (%) [4]: 45% and 36%
- Population Mitotic Cells (%) [4]: 25% and 28%
- Population Normal (%) [4]: 100%
- Population Pyknosed Nuclei (%) [4]: 32% and 15%
- Population Tubulin-Different-Phenotype (%) [4]: 83% and 53%
- Population Apoptotic (%) [5]: 37% and 90%
- Population Healthy Nuclei (%) [5]: 90% and 62%
- Population Hoechst High Intensity Objects (%) [5]: 0% and 1%
- Population Membrane Permeable-Phenotype (%) [5]: 1% and 9%
- Population Mitochondria Different-Phenotype (%) [5]: 0%
- Population Normal (%) [5]: 100% and 98%
- Population Pyknosed Nuclei (%) [5]: 6% and 18%
- Population Tubulin-Different-Phenotype (%) [5]: 86% and 48%
- Population Apoptotic (%) [6]: 75% and 73%
- Population Fragmented Nuclei (%) [6]: 7% and 5%
- Population Healthy Nuclei (%) [6]: 57% and 75%
- Population Hoechst High Intensity Objects (%) [6]: 0%
- Population Membrane Permeable-Phenotype (%) [6]: 12% and 20%
- Population Mitochondria Different-Phenotype (%) [6]: 37% and 19%
- Population Mitotic Cells (%) [6]: 25% and 26%
- Population Normal (%) [6]: 100%
- Population Pyknosed Nuclei (%) [6]: 35% and 18%
- Population Tubulin-Different-Phenotype (%) [6]: 68% and 42%

Reference: ChEMBL document CHEMBL5303300, “EUbOPEN Chemogenomics Library - Multiplex” (2023)
